UCH37 inh: inhibitors of human UCH37 deubiquitinase, primary screen, biochemical, Ub-AMC cleavage, fluorescence; purified proteasome/UCH37; Ubiquitin carboxyl-terminal hydrolase isozyme L5 (Homo sapiens), Q9Y5K5; 330,000 compounds, 0.33% hits; inhibition, % (concentration not given with the values);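 active = mean inhibition over replicate wells above about 20%, limit read from the data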;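 also: 0% = compound-free wells with enzyme and 100% = wells lacking proteasome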
Target sequence (Q9Y5K5 whole entry, looked up): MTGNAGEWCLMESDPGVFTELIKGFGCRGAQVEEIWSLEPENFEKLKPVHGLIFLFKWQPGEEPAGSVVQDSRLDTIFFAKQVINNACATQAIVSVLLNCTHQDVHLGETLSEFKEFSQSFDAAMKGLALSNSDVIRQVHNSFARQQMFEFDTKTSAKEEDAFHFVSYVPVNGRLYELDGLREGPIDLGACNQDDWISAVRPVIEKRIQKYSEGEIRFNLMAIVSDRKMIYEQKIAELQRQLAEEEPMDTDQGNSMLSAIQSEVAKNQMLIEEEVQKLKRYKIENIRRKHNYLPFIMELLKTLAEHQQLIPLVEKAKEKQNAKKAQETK
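system = Proteasome-associated human UCH37 deubiquitinase | amount = 0.15 nM proteasome as dispensed | medium = pH 7.4 Tris-HCl (50 mM) with ovalbumin, ATP-MgCl2, DTT | incubation = 30 min preincubation with enzyme, 25 min cleavage at room temperature | detection = AMC fluorescence 355/460 nm | read-out basis = percent inhibition | controls = no-proteasome and no-compound wells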
SUMO HTRF inh: inhibitors of in vitro SUMOylation cascade, primary screen, biochemical, HTRF, uHTS; HTRF SUMOylation assay, SAE1/SAE2 + UBC9; inhibition, % at 35 µM; 290,000 compounds, 0.36% hits; AID 2006, 2009; in the data active = inhibition above about 50%, passing the limit was not always enough
Target sequence (P63279 whole entry, looked up): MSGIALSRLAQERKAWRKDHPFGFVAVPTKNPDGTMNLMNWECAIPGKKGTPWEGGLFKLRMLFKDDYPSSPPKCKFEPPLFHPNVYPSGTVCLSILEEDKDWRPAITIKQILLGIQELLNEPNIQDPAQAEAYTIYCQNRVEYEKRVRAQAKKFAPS
Neddyl block: inhibitors of cullin neddylation, primary screen, biochemical, TR-FRET, uHTS, NAE and Ubc12. NEDD8-conjugating enzyme Ubc12 (Homo sapiens) + NEDD8-activating enzyme E1 regulatory …. inhibition, % at 25 µM. 360,000 compounds, 0.58% hits. AID 651699, 2012; in the data active = inhibition above about 36%
CTSL1 counter: Fasciola hepatica cathepsin L1 inhibitors, primary screen, counter-screen for PFM18AAP inhibitor project, biochemical, QFRET, fluorogenic peptide substrate. recombinant F. hepatica cathepsin L1, Z-Leu-Arg-MCA fluorescence. inhibition, % at 5.96 µM. 300,000 compounds, 0.49% hits;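 active = inhibition above the mean of all tested compounds plus 3 SD, set per screening campaign, cut at about 17% in these data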;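 also: 0% = plate median of test compound wells and 100% = 1 µM Z-Phe-Ala-diazomethylketone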
UCH37 reconfirm: retest of human UCH37 deubiquitinase inhibitors, confirmation, biochemical, Ub-AMC cleavage rate, fluorescence; shares compounds with UCH37 inh; Proteasome-bound UCH37; inhibition, % at 20 µM; 480 compounds, 27% hits; AID 624100, 2012;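 active = average inhibition over replicates above about 50%, so the earlier screening hit is confirmed, limit read from the data; inactive = the rest, counted as false positives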;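 also: based on cleavage rate fitted by regression over a 30 min kinetic read; 0% = proteasome plus Ub-AMC and 100% = Ub-AMC without proteasome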
Active calls of the source: *; ! = not confirmed by another sample. In the library only some 1.4% were active in any assay of this set; here they are far more common.

`O=C(Nc1ccccc1Cl)ON=C(c1ccccc1)c1ccccn1` gave UCH37 inh 3.2.
Screening O=C(NCc1ccccc1)c1ccc(N2CCC3(CC2)CC(c2ccccc2)=NO3)c([N+](=O)[O-])c1 returned UCH37 inh 46.9*, SUMO HTRF inh -5.1, Neddyl block -16.7, CTSL1 counter -1.1 and UCH37 reconfirm 2.7.
`COc1ccc(C(=O)ON=Cc2ccc(S(=O)(=O)c3ccc(Cl)cc3)nc2)cc1` gave UCH37 inh -6.0.
`Nc1c(C(=O)Nc2ccc(Br)cc2)sc2nc(-c3ccco3)ccc12` gave UCH37 inh -80.4, SUMO HTRF inh 72.3* and CTSL1 counter 5.3.
Screening CC(=O)Nc1ccc2oc(-c3ccccc3)nc2c1 returned UCH37 inh -108.6, SUMO HTRF inh 34.3 and CTSL1 counter -1.3.
Screening CCCCNC(=O)C1CC(=O)N(CCc2ccccc2)C1 (stereo not given) returned UCH37 inh 1.2, SUMO HTRF inh -8.3, Neddyl block 6.2 and CTSL1 counter -3.0.
Screening CC1CC(C)CN(C(=O)c2ccc(CNc3c(N4CCCC4)c(=O)c3=O)cc2)C1 (stereo not given) returned UCH37 inh 1.7, SUMO HTRF inh 21.5, Neddyl block -6.4 and CTSL1 counter -3.6.
For O=C(NCCC1=CCCCC1)c1ccc(Br)o1 the results were UCH37 inh 82.6*, SUMO HTRF inh 9.3, Neddyl block 13.7, CTSL1 counter 4.1 and UCH37 reconfirm 90.5*.
`CCCCOc1nc(N2CCOCC2)nc(C)c1[N+](=O)[O-]` gave UCH37 inh 6.9, SUMO HTRF inh 5.8, Neddyl block -5.9 and CTSL1 counter 18.1*.
For CC(C(=O)OCC(=O)Nc1ccccc1OC(F)F)N1C(=O)C2CC=CCC2C1=O (stereo not given) the results were Neddyl block 19.8.
O=C(Cc1cc(=O)[nH][nH]1)NN=C/C(Cl)=C/c1ccccc1 was read as UCH37 inh 8.0.
Screening Nc1c2c(=O)[nH]c(O)cc2nn1-c1ccccc1 returned UCH37 inh 30.6*, Neddyl block 23.4 and UCH37 reconfirm 23.2.
For CCOc1ccc(C=NN2C(=O)C(CC(=O)Nc3ccc(F)cc3F)SC2=NC)cc1OC (stereo not given) the results were UCH37 inh 3.5.
For CON=CC(C(C)=O)C(=O)Nc1ccc(Cl)cc1Cl (stereo not given) the results were UCH37 inh -1.3.
`CCOC(=O)CC1=NN(c2ccccc2)C(=O)/C1=C\c1ccc(OC)cc1OC` gave UCH37 inh 35.5*, SUMO HTRF inh 7.9, Neddyl block 1.8, CTSL1 counter 0.1 and UCH37 reconfirm -2.7.
C/C(=N\NC(=S)NCC(C)(C)C)c1cc(F)cc(F)c1O was read as SUMO HTRF inh 10.4, Neddyl block 45.0* and CTSL1 counter -3.1.
Screening O=C(NNc1cc(N2CCOCC2)nc(N2CCOCC2)n1)c1ccc([N+](=O)[O-])cc1 returned UCH37 inh 26.3*, Neddyl block -44.8 and UCH37 reconfirm 18.3.
`CC1CCN(CC(=O)Nc2sc3c(c2C#N)CCC3)CC1` gave UCH37 inh 37.0*, SUMO HTRF inh -0.3, Neddyl block 1.9, CTSL1 counter -0.5 and UCH37 reconfirm 9.1.
`O=[N+]([O-])c1cc(F)c2cccnc2c1O` gave UCH37 inh 29.1*, SUMO HTRF inh 2.0, Neddyl block -51.4, CTSL1 counter -5.2 and UCH37 reconfirm 48.0.
Screening COC1=C(c2ccccc2)C(=O)c2ccccc2C1=O returned UCH37 inh 26.5*, SUMO HTRF inh -10.0, Neddyl block -23.4, CTSL1 counter 13.3 and UCH37 reconfirm 32.5.
For Cc1ccc(N2C(=O)[C@@H]3[C@H](C2=O)C2c4ccccc4C=CN2[C@@H]3C(=O)c2ccco2)c(C)c1 (stereo not given in full) the results were UCH37 inh 28.4*, SUMO HTRF inh 45.5, Neddyl block -28.0, CTSL1 counter 34.7* and UCH37 reconfirm 2.8.
For COc1ccc([C@H]2CC(=O)C=C(c3ccc(OC(F)(F)F)cc3)C2)cc1 the results were UCH37 inh -0.9 and Neddyl block -8.1.
For CC(C)(C)c1cc[n+](C2=C([O-])c3ccccc3C(=O)/C2=N\S(=O)(=O)c2cccs2)cc1 the results were UCH37 inh 49.7*, SUMO HTRF inh 58.3, Neddyl block -136.6, CTSL1 counter 23.7* and UCH37 reconfirm 57.9*.
CCCCCCCCCCCCCCCC[n+]1ccc(/C=N/O)cc1 was read as SUMO HTRF inh -0.5, Neddyl block 10.9 and CTSL1 counter 4.4.
Screening CCOC(=O)c1c(=O)n(O)c2ccc(C)cc2[n+]1[O-] returned UCH37 inh 39.4*, SUMO HTRF inh 28.4, Neddyl block -9.7, CTSL1 counter 0.9 and UCH37 reconfirm 13.0.
For CC(CC(=O)Nc1ccc(N(C)C)cc1)=NNC(=O)Cc1csc(N)n1 the results were UCH37 inh 6.1.
`CCOc1cc(C=NNC(=O)c2cccs2)cc([N+](=O)[O-])c1O` gave UCH37 inh 29.7* and UCH37 reconfirm 39.7.
For Cc1ccc(NC(=O)c2ccccc2CCc2ccccc2)c(C)c1 the results were UCH37 inh 2.4, SUMO HTRF inh 10.0, Neddyl block 1.0 and CTSL1 counter -2.0.
Screening C[C@H](NC(=O)c1nc[nH]c1C(=O)N[C@@H](C)C(=O)OC(C)(C)C)C(=O)OCc1ccccc1 returned UCH37 inh 35.3*, SUMO HTRF inh -8.8, Neddyl block -19.6, CTSL1 counter 3.0 and UCH37 reconfirm -29.9.
O=C(O)CN1C(=O)/C(=C\c2ccccc2OCc2ccc(Cl)cc2Cl)SC1=S was read as UCH37 inh 26.2*, SUMO HTRF inh 36.1, Neddyl block -16.0, CTSL1 counter -0.2 and UCH37 reconfirm 54.2*.
`O=C(NN=Cc1c(F)c(F)c(F)c(F)c1F)c1cc(-c2ccccc2)nc2ccccc12` gave UCH37 inh 5.0.
`CCCCC(C)=NNC(=O)C(=O)NCCc1ccccc1` gave UCH37 inh 0.5.
Screening Cc1ccc(C)c2c1[nH]c1ccccc12 returned UCH37 inh -0.2, SUMO HTRF inh 3.7, Neddyl block 9.8 and CTSL1 counter 6.5.
CN1C(=O)/C(=C/C=C2/CCCN2C)N(C)C1=S was read as UCH37 inh 34.3*, SUMO HTRF inh 1.7, Neddyl block -33.2, CTSL1 counter 7.9 and UCH37 reconfirm 29.4.
C=C(C)CNC(=S)NN=C(C)c1ccc(-n2ccnc2)cc1 was read as UCH37 inh 3.5.
`CC(C)(C)C(=O)[C@@H]1[C@@H]2C(=O)N(c3ccc4c(c3)OCCO4)C(=O)[C@@H]2C2c3ccccc3C=CN21` (stereo not given in full) gave UCH37 inh 11.7, SUMO HTRF inh 7.8, Neddyl block -12.0 and CTSL1 counter 0.4.
`CCOC(=O)/C(C#N)=C/c1c(Oc2cccc(C)c2)nc2c(C)cccn2c1=O` gave UCH37 inh -3.5, SUMO HTRF inh 1.8 and CTSL1 counter 3.5.
